Legend:
Parameters in all cases: dose 5 mg/kg, dosed compound name [14C]CS-1036, route oral
Conditions in all cases: in vivo
Thymus [1] = assay: Drug uptake in albino F344/DuCrlCrlj rat thymus at 5 mg/kg, po after 4 hrs by liquid scintillation counting; assay type: ADME, organism-based
Pancreas = assay: Drug uptake in albino F344/DuCrlCrlj rat pancreas at 5 mg/kg, po after 4 hrs by liquid scintillation counting; assay type: ADME, organism-based
Lung [2] = assay: Drug uptake in albino F344/DuCrlCrlj rat lung at 5 mg/kg, po after 8 hrs by liquid scintillation counting; assay type: ADME, organism-based
[3] = Drug uptake in albino F344/DuCrlCrlj rat bone marrow at 5 mg/kg, po after 8 hrs by liquid scintillation counting; assay type: ADME, organism-based
Lung [4] = assay: Drug uptake in albino F344/DuCrlCrlj rat lung assessed as ng equivalent of CS-1036 at 5 mg/kg, po after 1 hr by liquid scintillation counting; assay type: ADME, organism-based
[5] = Drug uptake in albino F344/DuCrlCrlj rat thyroid gland assessed as ng equivalent of CS-1036 at 5 mg/kg, po after 4 hrs by liquid scintillation counting; assay type: ADME, organism-based
[6] = Drug uptake in albino F344/DuCrlCrlj rat fat assessed as ng equivalent of CS-1036 at 5 mg/kg, po after 336 hrs by liquid scintillation counting; assay type: ADME, organism-based, Adipose tissue
Outline: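 Male F344/DuCrlCrlj rats (bought at 7 weeks, acclimatized 5–6 days; 159–167 g; n = 3 per time point) received a single oral dose of [14C]CS-1036 at 5 mg/kg. White adipose tissue was collected after abdominal aortic bleeding at 1, 4, 8, 24, 72, 168 or 336 h. Samples were counted by LSC with external-standard efficiency correction. Results were converted to ng equivalents per g from specific activity and sample weight.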

Kidney [7] = assay: Drug uptake in albino F344/DuCrlCrlj rat kidney assessed as ng equivalent of CS-1036 at 5 mg/kg, po after 4 hrs by liquid scintillation counting; assay type: ADME, organism-based
Adrenal gland [8] = assay: Drug uptake in albino F344/DuCrlCrlj rat adrenal gland assessed as ng equivalent of CS-1036 at 5 mg/kg, po after 4 hrs by liquid scintillation counting; assay type: ADME, organism-based
Cerebellum [9] = assay: Drug uptake in albino F344/DuCrlCrlj rat cerebellum at 5 mg/kg, po after 24 hrs by liquid scintillation counting; assay type: ADME, organism-based
Adrenal gland [10] = assay: Drug uptake in albino F344/DuCrlCrlj rat adrenal gland at 5 mg/kg, po after 24 hrs by liquid scintillation counting; assay type: ADME, organism-based
Zone of skin [11] = assay: Drug uptake in albino F344/DuCrlCrlj rat skin at 5 mg/kg, po after 24 hrs by liquid scintillation counting; assay type: ADME, organism-based
Small intestine = assay: Drug uptake in albino F344/DuCrlCrlj rat small intestine at 5 mg/kg, po after 24 hrs by liquid scintillation counting; assay type: ADME, organism-based
Thymus [12] = assay: Drug uptake in albino F344/DuCrlCrlj rat thymus assessed as ng equivalent of CS-1036 at 5 mg/kg, po after 168 hrs by liquid scintillation counting; assay type: ADME, organism-based
Liver [13] = assay: Drug uptake in albino F344/DuCrlCrlj rat liver assessed as ng equivalent of CS-1036 at 5 mg/kg, po after 168 hrs by liquid scintillation counting; assay type: ADME, organism-based
Kidney [14] = assay: Drug uptake in albino F344/DuCrlCrlj rat kidney assessed as ng equivalent of CS-1036 at 5 mg/kg, po after 168 hrs by liquid scintillation counting; assay type: ADME, organism-based
Thymus [15] = assay: Drug uptake in albino F344/DuCrlCrlj rat thymus assessed as ng equivalent of CS-1036 at 5 mg/kg, po after 8 hrs by liquid scintillation counting; assay type: ADME, organism-based
Adrenal gland [16] = assay: Drug uptake in albino F344/DuCrlCrlj rat adrenal gland assessed as ng equivalent of CS-1036 at 5 mg/kg, po after 8 hrs by liquid scintillation counting; assay type: ADME, organism-based
[17] = Drug uptake in albino F344/DuCrlCrlj rat testis assessed as ng equivalent of CS-1036 at 5 mg/kg, po after 168 hrs by liquid scintillation counting; assay type: ADME, organism-based
[18] = Drug uptake in albino F344/DuCrlCrlj rat trachea at 5 mg/kg, po after 1 hr by liquid scintillation counting; assay type: ADME, organism-based
Spleen = assay: Drug uptake in albino F344/DuCrlCrlj rat spleen assessed as ng equivalent of CS-1036 at 5 mg/kg, po after 336 hrs by liquid scintillation counting; assay type: ADME, organism-based
Blood [19] = assay: Drug uptake in albino F344/DuCrlCrlj rat blood assessed as ng equivalent of CS-1036 at 5 mg/kg, po after 24 hrs by liquid scintillation counting; assay type: ADME, organism-based
Outline: (§1)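 Male F344/DuCrlCrlj rats (159–167 g; n = 3 per time point) received a single oral dose of [14C]CS-1036 at 5 mg/kg. Blood was taken from the abdominal aorta at 1, 4, 8, 24, 72, 168 and 336 h. Radioactivity was counted by LSC with external-standard efficiency correction. Results were converted to ng equivalent of CS-1036/ml using specific activity and sample volume, and reported as mean + S.D.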

Cerebrum = assay: Drug uptake in albino F344/DuCrlCrlj rat cerebrum assessed as ng equivalent of CS-1036 at 5 mg/kg, po after 24 hrs by liquid scintillation counting; assay type: ADME, organism-based
Outline: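 Single oral [14C]CS-1036 at 5 mg/kg was given to male rats (159–167 g; n = 3). Cerebrum was collected after aortic bleeding at 1, 4, 8, 24, 72, 168 or 336 h, weighed, and homogenized in 2 volumes of saline. A 0.5 ml aliquot was solubilized in Soluene-350 and counted by LSC with external-standard correction. Results are in ng equivalent/g tissue from specific activity and sample weight.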

Cerebellum [20] = assay: Drug uptake in albino F344/DuCrlCrlj rat cerebellum at 5 mg/kg, po after 168 hrs by liquid scintillation counting; assay type: ADME, organism-based
Lung [21] = assay: Drug uptake in albino F344/DuCrlCrlj rat lung at 5 mg/kg, po after 168 hrs by liquid scintillation counting; assay type: ADME, organism-based
Zone of skin [22] = assay: Drug uptake in albino F344/DuCrlCrlj rat skin at 5 mg/kg, po after 168 hrs by liquid scintillation counting; assay type: ADME, organism-based
Large intestine = assay: Drug uptake in albino F344/DuCrlCrlj rat large intestine at 5 mg/kg, po after 168 hrs by liquid scintillation counting; assay type: ADME, organism-based
Blood [23] = assay: Drug uptake in albino F344/DuCrlCrlj rat blood at 5 mg/kg, po after 336 hrs by liquid scintillation counting; assay type: ADME, organism-based; outline: as §1
Thymus [24] = assay: Drug uptake in albino F344/DuCrlCrlj rat thymus at 5 mg/kg, po after 336 hrs by liquid scintillation counting; assay type: ADME, organism-based
Liver [25] = assay: Drug uptake in albino F344/DuCrlCrlj rat liver at 5 mg/kg, po after 336 hrs by liquid scintillation counting; assay type: ADME, organism-based
Zone of skin [26] = assay: Drug uptake in albino F344/DuCrlCrlj rat skin at 5 mg/kg, po after 336 hrs by liquid scintillation counting; assay type: ADME, organism-based
Thymus [27] = assay: Drug uptake in albino F344/DuCrlCrlj rat thymus assessed as ng equivalent of CS-1036 at 5 mg/kg, po after 24 hrs by liquid scintillation counting; assay type: ADME, organism-based
[28] = Drug uptake in albino F344/DuCrlCrlj rat bone marrow assessed as ng equivalent of CS-1036 at 5 mg/kg, po after 24 hrs by liquid scintillation counting; assay type: ADME, organism-based

- Radiolabel recovery (Thymus [1]): 22 ngequiv/g
- Radiolabel recovery (Pancreas): 249 ngequiv/g
- Radiolabel recovery (Lung [2]): 64.8 ngequiv/g
- Radiolabel recovery [3]: 75 ngequiv/g
- Radiolabel recovery (Lung [4]): 3 ngequiv/g
- Radiolabel recovery [5]: 21.4 ngequiv/g
- Radiolabel recovery [6]: 63 ngequiv/g
- Radiolabel recovery (Kidney [7]): 173 ngequiv/g
- Radiolabel recovery (Adrenal gland [8]): 8.6 ngequiv/g
- Radiolabel recovery (Cerebellum [9]): 21.1 ngequiv/g
- Radiolabel recovery (Adrenal gland [10]): 81.8 ngequiv/g
- Radiolabel recovery (Zone of skin [11]): 53.9 ngequiv/g
- Radiolabel recovery (Small intestine): 94.4 ngequiv/g
- Radiolabel recovery (Thymus [12]): 5.4 ngequiv/g
- Radiolabel recovery (Liver [13]): 9.1 ngequiv/g
- Radiolabel recovery (Kidney [14]): 5.4 ngequiv/g
- Radiolabel recovery (Thymus [15]): 47 ngequiv/g
- Radiolabel recovery (Adrenal gland [16]): 66.9 ngequiv/g
- Radiolabel recovery [17]: 3.81 ngequiv/g
- Radiolabel recovery [18]: 41.1 ngequiv/g
- Radiolabel recovery (Spleen): 2.83 ngequiv/g
- Radiolabel recovery (Blood [19]): 4 ngequiv/ml
- Radiolabel recovery (Cerebrum): 1.5 ngequiv/g
- Radiolabel recovery (Cerebellum [20]): 7.12 ngequiv/g
- Radiolabel recovery (Lung [21]): 17.2 ngequiv/g
- Radiolabel recovery (Zone of skin [22]): 53.3 ngequiv/g
- Radiolabel recovery (Large intestine): 26.4 ngequiv/g
- Radiolabel recovery (Blood [23]): 5.27 ngequiv/ml
- Radiolabel recovery (Thymus [24]): 5.1 ngequiv/g
- Radiolabel recovery (Liver [25]): 7.76 ngequiv/g
- Radiolabel recovery (Zone of skin [26]): 24.9 ngequiv/g
- Radiolabel recovery (Thymus [27]): 5.8 ngequiv/g
- Radiolabel recovery [28]: 19 ngequiv/g
SMILES: C[C@H]1O[C@@H](O[C@H]2[C@H](O)[C@@H](O)[C@@H](O[14C@H]3[14C@H](O)[14CH2]N[14C@@H]3[14CH2]O)O[C@@H]2CO)[C@H](O)[C@@H](O)[C@@H]1O

From ChEMBL document CHEMBL3526002, “Tissue distribution and identification of radioactivity components at elimination phase after oral administration of [¹⁴C]CS-1036, an α-amylase inhibitor, to rats” (Drug Metab Dispos, 2013)
